These results are taken from ChEMBL document CHEMBL1136140, “Tripeptide inhibitors of Yersinia protein-tyrosine phosphatase” (Bioorg Med Chem Lett, 2003).

Assay [1] deals with T1, Tyrosine-protein phosphatase non-receptor type 1 (Homo sapiens, UniProt P18031).
T1 sequence (P18031 whole entry): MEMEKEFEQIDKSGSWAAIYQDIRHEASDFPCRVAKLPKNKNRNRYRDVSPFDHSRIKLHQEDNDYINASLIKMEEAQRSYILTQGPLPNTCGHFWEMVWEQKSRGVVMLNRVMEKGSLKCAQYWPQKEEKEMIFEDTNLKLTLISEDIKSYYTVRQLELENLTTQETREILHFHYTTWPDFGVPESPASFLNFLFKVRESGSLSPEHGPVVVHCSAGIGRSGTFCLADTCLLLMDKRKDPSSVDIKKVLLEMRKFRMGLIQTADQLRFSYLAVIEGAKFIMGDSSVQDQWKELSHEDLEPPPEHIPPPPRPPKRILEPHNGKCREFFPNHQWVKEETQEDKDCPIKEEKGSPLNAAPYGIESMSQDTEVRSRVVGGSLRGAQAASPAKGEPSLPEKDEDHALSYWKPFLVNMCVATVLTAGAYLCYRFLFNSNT
The assay is described as follows: Inhibition of human Protein-tyrosine phosphatase 1B expressed in Escherichia coli BL21 (DE3) cells. The essentials:
(§1)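 Recombinant enzymes made in E. coli BL21(DE3) and purified as published previously. Assay run at 30 °C, pH 7.0, in 50 mM 3,3-dimethylglutarate, 1 mM EDTA, ionic strength brought to 150 mM with NaCl. Substrate pNPP fixed at each enzyme's Km. Enzyme added to start, NaOH quench, A405 read. Six to eight inhibitor concentrations used. IC50 obtained by fitting relative activity to a four-parameter slope-factor equation.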

Assay [2] concerns the target Secreted effector protein (Yersinia pestis, UniProt O68720). Nature of the assay: Inhibition of Tyrosine phosphatase from Yersinia pestis expressed in Escherichia coli BL21 (DE3) cells. The essentials:
as §1

The target of assay [3] is T1, Tyrosine-protein phosphatase non-receptor type 1. The assay is described as follows: Inhibitory potency against human Protein-tyrosine phosphatase 1B expressed in Escherichia coli BL21 (DE3) cells. The method, boiled down:
as §1

SMILES strings stand for the structures. pIC50, pKi: −log10 of the molar value. Square brackets hold non-standard residues; d marks the D form. Peptide text beside a SMILES is read from it. * marks the point of attachment. F2Pmp = N[C@@H](Cc1ccc(C(F)(F)P(=O)(O)O)cc1)C(=O)O; Fmoc = O=C(OCC1c2ccccc2-c2ccccc21)*; OBn = c1ccc(CO*)cc1

Sequence of Secreted effector protein (O68720 whole entry): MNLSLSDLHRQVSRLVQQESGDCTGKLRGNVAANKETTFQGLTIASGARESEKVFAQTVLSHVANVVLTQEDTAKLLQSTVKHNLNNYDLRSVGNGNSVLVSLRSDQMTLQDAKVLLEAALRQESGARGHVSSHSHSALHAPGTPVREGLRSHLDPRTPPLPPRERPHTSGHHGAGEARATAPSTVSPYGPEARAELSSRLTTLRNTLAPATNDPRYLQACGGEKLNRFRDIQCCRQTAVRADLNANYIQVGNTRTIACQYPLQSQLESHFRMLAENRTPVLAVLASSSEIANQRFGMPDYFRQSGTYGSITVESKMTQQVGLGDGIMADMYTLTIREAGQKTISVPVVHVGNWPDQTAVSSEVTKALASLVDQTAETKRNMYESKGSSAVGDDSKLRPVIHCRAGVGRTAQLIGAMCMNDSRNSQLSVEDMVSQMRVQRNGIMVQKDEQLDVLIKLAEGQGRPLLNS

In general, pIC50 refers to the negative decadic logarithm of the IC50, by convention in mol/L. Consider `CC(C)C[C@H](NC(=O)[C@H](Cc1ccc(C(C(=O)O)C(=O)O)cc1)NC(=O)[C@H](CCC(=O)O)NC(=O)OCC1c2ccccc2-c2ccccc21)C(N)=O`, for which the pIC50 was 6.10 in assay [1] and less than 3.10 in assay [2].
On to `CC(C)C[C@H](NC(=O)[C@H](Cc1ccc(OCC(=O)O)c(C(=O)O)c1)NC(=O)[C@H](CCC(=O)OCc1ccccc1)NC(=O)OCC1c2ccccc2-c2ccccc21)C(N)=O`, for which the pIC50 in assay [1] is 5.08; in assay [2] it was 4.98.
With `CC(C)C[C@H](NC(=O)[C@H](Cc1ccc(C(F)(C(=O)O)C(=O)O)cc1)NC(=O)[C@H](CCC(=O)O)NC(=O)OCC1c2ccccc2-c2ccccc21)C(N)=O`, the pIC50 in assay [1] was 6.15; in assay [2], less than 3.10.
For the compound `CC(C)C[C@H](NC(=O)[C@H](Cc1ccc(OC(C(=O)O)C(=O)O)cc1)NC(=O)[C@H](CCC(=O)OCc1ccccc1)NC(=O)OCC1c2ccccc2-c2ccccc21)C(N)=O`, the negative logarithm of the IC50 (pIC50) was 3.94 in assay [1] and 4.09 in assay [2].
Consider `CC(C)C[C@H](NC(=O)[C@H](Cc1ccc(CC(=O)O)c(C(=O)O)c1)NC(=O)[C@H](CCC(=O)OCc1ccccc1)NC(=O)OCC1c2ccccc2-c2ccccc21)C(N)=O`, for which the negative-log IC50 (pIC50) in assay [1] was 4.36; in assay [2], 3.85.
On to `CC(C)C[C@H](NC(=O)[C@H](Cc1ccc(C(F)(C(=O)O)C(=O)O)cc1)NC(=O)[C@H](CCC(=O)OCc1ccccc1)NC(=O)OCC1c2ccccc2-c2ccccc21)C(N)=O`, for which the pIC50 in assay [1] and in assay [2] was 5.51 each time.
Regarding `CC(C)C[C@H](NC(=O)[C@H](Cc1ccc(OCC(=O)O)cc1)NC(=O)[C@H](CCC(=O)OCc1ccccc1)NC(=O)OCCc1ccccc1)C(N)=O`, the pIC50 in assay [1] is 4.24; in assay [2], 5.10.
In the case of `CC(C)C[C@H](NC(=O)[C@H](Cc1ccc(CC(=O)O)c(O)c1)NC(=O)[C@H](CCC(=O)O)NC(=O)OCC1c2ccccc2-c2ccccc21)C(N)=O`, the pIC50 in assay [1] is 5.40; in assay [2], less than 3.10.
The term pKi denotes the negative decadic logarithm of the Ki, by convention in mol/L. Low values mean a large Ki, high ones a small Ki. Regarding `CC(C)C[C@H](NC(=O)[C@H](Cc1ccc(OC(C(=O)O)C(=O)O)cc1)NC(=O)[C@H](CCC(=O)O)NC(=O)OCC1c2ccccc2-c2ccccc21)C(N)=O`, the pKi in assay [3] was 4.54. In assay [2], this compound gave a pIC50 of less than 3.10.
With `CC(C)C[C@H](NC(=O)[C@H](Cc1ccc(C(F)(F)C(=O)O)cc1)NC(=O)[C@H](CCC(=O)O)NC(=O)OCC1c2ccccc2-c2ccccc21)C(N)=O`, the values for the pIC50 in assay [1] and in assay [2] were 5.85 and less than 3.10, respectively.
With `CC(C)C[C@H](NC(=O)[C@H](Cc1ccc(OCC(=O)O)c(C(=O)O)c1)NC(=O)[C@H](CCC(=O)O)NC(=O)OCC1c2ccccc2-c2ccccc21)C(N)=O`, the pIC50 was 4.26 in assay [1] and less than 4.00 in assay [2].
Take `CC(C)C[C@H](NC(=O)[C@H](Cc1ccc(C(F)(F)P(=O)(O)O)cc1)NC(=O)[C@H](CCC(=O)OCc1ccccc1)NC(=O)OCC1c2ccccc2-c2ccccc21)C(N)=O` (Fmoc-Glu(OBn)-[F2Pmp]-Leu-NH2): the negative-log IC50 (pIC50) in assay [1] is 5.85; in assay [2], 5.28.
Turning to `CC(C)C[C@H](NC(=O)[C@H](Cc1ccc(OC(F)(C(=O)O)C(=O)O)cc1)NC(=O)[C@H](CCC(=O)OCc1ccccc1)NC(=O)OCC1c2ccccc2-c2ccccc21)C(N)=O`, the pIC50 in assay [1] is 5.82; in assay [2] it was 5.54.
As to `CC(C)C[C@H](NC(=O)[C@H](Cc1ccc(CC(=O)O)c(C(=O)O)c1)NC(=O)[C@H](CCC(=O)O)NC(=O)OCC1c2ccccc2-c2ccccc21)C(N)=O`, the figures for the pIC50 in assay [1] and in assay [2] were 6.15 and less than 3.10, respectively.
